Measurements pooled from the literature.
Each line is one published result; the experiments were not run side by side.
Target: Serine/threonine-protein kinase 26 (STK26, Homo sapiens, UniProt Q9P289)

| test | conditions | measurement | value | SMILES |
| --- | --- | --- | --- | --- |
| enzyme activity, inhibitor | 1 µM | inhibition | 47% | CO[C@@H]1[C@H](N(C)C(=O)c2ccccc2)C[C@H]2O[C@]1(C)n1c3ccccc3c3c4c(c5c6ccccc6n2c5c31)C(=O)NC4 |
| binding | 0.1 µM | remaining binding | 74% | C1=C/COCc2cc(ccc2OCCN2CCCC2)Nc2nccc(n2)-c2cccc(c2)COC/1 |
| binding, competition with immobilised ligand | 1 µM | remaining binding | 85% | COc1ccc2[nH]c3c4[nH]c5ccc(OC)cc5c4c4c(c3c2c1)C(=O)NC4=O |
| enzyme activity, inhibitor | 1 µM | inhibition | 0% | CC#CC(=O)N1CCC[C@H]1c1nc(-c2ccc(C(=O)Nc3ccccn3)cc2)c2c(N)nccn12 |
| binding, competition with immobilised ligand | 1 µM | remaining binding | 11% | CN1CCN(C(=O)c2ccc(NC(=O)Nc3ccc(N(C)c4ccnc(Nc5ccc(CS(C)(=O)=O)cc5)n4)cc3)cc2)CC1 |
| enzyme activity, inhibitor | 0.1 µM | inhibition | 19.3% | Cc1cc(O)c(-c2ccc([C@@H](C)CN(C)C)cc2)c2c1[nH]c(=O)c1sccc12 |
| binding, competition with immobilised ligand | 0.5 µM | remaining binding | 100% | CCCCC(=O)Nc1ccc(-c2ccc3ncn(CCC)c(=O)c3c2)cn1 |
| enzyme activity, inhibitor | 1 µM | activity vs control | 84% | CC(C)S(=O)(=O)c1ccc2nccc(Nc3ccc4sc(C5CCCC5)nc4c3)c2c1 |
